According to the EternaBench riboswitch data:

Test system: MS2 coat protein
Experiment: apparent Kd, MS2 coat protein; higher = weaker binding; RNA-MaP array
How it was run: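 Designed RNAs were transcribed in place on an Illumina sequencing chip from sequenced DNA templates. At room temperature and with or without input ligand, they were incubated with fluorescently labeled MS2 coat protein from 1.5 nM to 3 μM, for 0.8–1.5 h at the lowest and 10–20 min at the highest concentrations. Apparent Kd is the median of the binding-curve fits made per cluster, with designs measured on fewer than 10 clusters excluded.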

[1] = designed as: ON switch for flavin mononucleotide, no ligand
[2] = ligand present: flavin mononucleotide, designed as: ON switch for flavin mononucleotide
[3] = designed as: ON switch for theophylline, no ligand
[4] = ligand present: theophylline, designed as: ON switch for theophylline
[5] = designed as: OFF switch for flavin mononucleotide, no ligand
[6] = ligand present: flavin mononucleotide, designed as: OFF switch for flavin mononucleotide
[7] = designed as: ON switch for tryptophan, no ligand
[8] = ligand present: tryptophan, designed as: ON switch for tryptophan

Sequence | apparent Kd [1] [nM] | apparent Kd [2] [nM] | apparent Kd [5] [nM] | apparent Kd [6] [nM] | also measured
CACCGGAAUGGAGGAUAUCCUACACAUGAGGAUCACCCAUGUUAUUUAUAGCUAUUAAAAGUUCGGGAGAAGGCCAAGCGAUUC | 28.7 | 13.2 |  |  | 
CACGCCAGAUCUCAGGAUAUCCCACAUCAAACAUGAGGAUCACCCAUGUGACAUAUAUAGAACAUGGAGAAGGGAGCACAUGCGGC | 209 | 113 |  |  | 
CAUGAUAAGUUGGAUACCAGCAUAUGGAACAACAUGAGGAUCACCCAUGUCAAAUGACAUUGCCCUUGGCAGCCACCUACUGUCA |  |  |  |  | apparent Kd [3]: 20.3 nM; apparent Kd [4]: 11.1 nM
CAUUAAACAGCAGGAUAUACUAGUGUGAUACUGGUAGAAGGGCUCCUCACCCACAUGAGGAUCACCCAUGUGACAUCUACCUUA | 314 | 146 |  |  | 
CCAAGAGUACUAGGAUAUUCCGGCCACGCACAUGAGGAUCACCCAUGUGAGACUCUCAGACGGUCGAAGAAGGAGUUGCAGGCU |  |  | 34.8 | 30.9 | 
CCAAGCAUAAUAGAUACCAGUCGUAUACCUCCAACAUGAGGAUCACCCAUGUGCUCAGUUGACCCUUGGCAGCUAUGCCUAUAGA |  |  |  |  | apparent Kd [3]: 39.6 nM; apparent Kd [4]: 25.8 nM
CCGCCCUACCGCGAUACCAGUACGGCAGUUAACAUGAGGAUCACCCAUGUGCAAACAUAAUACCCUUGGCAGCGCCUGAAUCCAU |  |  |  |  | apparent Kd [3]: 17.7 nM; apparent Kd [4]: 17.3 nM
CCGGUCCACUAGGAUAUGCGGAGUGUAUAUCACGCAGAAGGAGUCACAUGAGGAUCACCCAUGUGCGUGGGUUG |  |  | 9.4 | 9.16 | 
CCGUGGCAUCAACAGGAUAUGCUAUCAAAGACAUGAGGAUCACCCAUGUGGGUAUAUUACUUCCGGCAGAAGGGUUUAAGGGUUAC | 36.6 | 28.9 |  |  | 
CCUGUAGACCCGACAUGAGGAUCACCCAUGUGUAGUUAUGGUAGAAGGUCGUACUGAACACACUCGAAGGAUAUACCCUUAUAC | 13.9 | 13.3 |  |  | 
CGAACGGGCCACACUACAUGAGGAUCACCCAUGUUCGAAGAUAGAAGGUGUAGCUGGCCUCGUUACAAGGAUAUAUCUUAUACC |  |  | 29.2 | 27.4 | 
CGACGUCACGUGAGGAUAUGAUUGCUGCAAAUCAGUCAGAAGGCACAUGAGGAUCACCCAUGUCACCAAUACGA |  |  | 7.15 | 10.3 | 
CGACUGAAUAGGCAGUACACAUGAGGAUCACCCAUGUUAGCAAGAAGGCAAGAGCCAGCGGAGCUUGAGGAUAUUGAAGAUCUC | 27.2 | 27.4 |  |  | 
CGCCCAGUUACGGCCGCCACUUCGAUGGCAAAUGUCGAGCCUCCACAUGAGGAUCACCCAUGUCGAAGGACCGGGUACUGCUUGC |  |  |  |  | apparent Kd [7]: 31.9 nM; apparent Kd [8]: 110 nM
CGCUACAUGAGGAUCACCCAUGUUACUCCGCGAGGACCGGUACGGCCGCCACUCGGCAGUUUGCGCCGCCGGAGGCACUCUUCAG |  |  |  |  | apparent Kd [7]: 27 nM; apparent Kd [8]: 33.1 nM
CGGGCGAAGCCUUUCACAUGAGGAUCACCCAUGUCUAAUACGAAGGAUAUCCUCGCCGGAGCUAAGGAGAAGGUCGACAUAGUU |  |  | 18.9 | 19.2 | 
CGUGUACAUGAGGAUCACCCAUGUUAGGAUAUCUUACCAAAGUCGAGGUGACUCCGGGAGAGAAGGAACUGGCA |  |  | 78.6 | 79.1 | 
CUAACCACAAUAGGAUAUCGGGCUCGUUUCAUUGCUGCAAAACAUGAGGAUCACCCAUGUCCGUCCGAGAAGGAUUGUAAGAAU | 92.1 | 14.8 |  |  | 
CUAGGUCAGCUAGGAUAUACUUCUUGCAUGGAUGUAGAAGGAGCGAUAAGAUCUACAUGAGGAUCACCCAUGUUACUUAGGGUG |  |  | 290 | 131 | 
CUCCCACUAUCUGAUACCAGAGGAUAAACGUAGACUGGGAACAUGAGGAUCACCCAUGUCCUCCCUUGGCAGCAGGACUUAUCUC |  |  |  |  | apparent Kd (designed as: OFF switch for theophylline, no ligand): 21.9 nM; apparent Kd (ligand present: theophylline, designed as: OFF switch for theophylline): 38.3 nM
CUCGUCAACUCGGCCGCCACUGACGUGUGGUCAGGCCUGUAGAAACACAUGAGGAUCACCCAUGUCAGGACCGGGAGCUUUAUUA |  |  |  |  | apparent Kd (designed as: OFF switch for tryptophan, no ligand): 46.9 nM; apparent Kd (ligand present: tryptophan, designed as: OFF switch for tryptophan): 58.2 nM
CUCUAUCAGCAAGGAUAUGGGAGGUGUCGAGUUCCAGAAGGUGCACAUGAGACAUGAGGAUCACCCAUGUUGUGUAGUCCUCGA |  |  | 10.8 | 26.5 | 
GAAAAUUCCUAGAAGGCGGAUUAUACUUGGUUGAACAUGAGGAUCACCCAUGUAUCUGGCAAACCCGAGGAUAUAGAUUUUCCA | 56.2 | 31.2 |  |  | 
GAAGCUCGCGAUGAUACCAGCUCGACUGAUAACAUGAGGAUCACCCAUGUUGUGCGCCCUAGCCCUUGGCAGCAUGACAUAUUCG |  |  |  |  | apparent Kd [3]: 110 nM; apparent Kd [4]: 71.1 nM
GACAUGAGGAUCACCCAUGUUUCGGUUACAUUGUAAUCAUGAUAGGAUAUCUCUGCUGUGGUGAGAGAGAAGGAUCGUCUGCUU | 13 | 10.6 |  |  | 
GACGAAUCGGCAGGAUAUCUAGAUGAGCCAGAAUGUAAUUGAGUUGACAUGAGGAUCACCCAUGUAGAGAAGGGCCCAUCCAUU |  |  | 12.1 | 20.7 | 
GACUACCAGGAAGGAUAUGCCUAUAACUGAAAGACAUGAGGAUCACCCAUGUAUUGGGCGAACCUGCAGAAGGUCCGACUAGAC |  |  | 40.6 | 41.2 | 
